Assay results from paper PMC6955414 (British Journal of Clinical Pharmacology, 2019).
Read-outs that look alike come from different tables or passages of the source.

Legend:
[1] = assay type: in vivo, human; details: for AUC0–inf, geometric mean / Cmax, geometric mean / AUC_% Extrap / CL/F / Cmax / T1/2 / Tmax / Vz/F / median Tmax: single 200 μg s.c.; for AUC_% Extrap / CL/F / Cmax / T1/2 / Tmax / Vz/F: mean ± SD
Outline: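 Open-label phase I study in renally impaired and matched normal-function adults (CLcr ≥90 mL/min), with or without T2DM. A single abdominal s.c. injection was given at 08:00, followed by a standard breakfast. […] Parameters came from noncompartmental analysis; log-transformed AUC0–inf ratios to the normal group were given with 90% CI.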

Safety evaluation = assay type: in vivo, human
Outline: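 Single abdominal s.c. 200 μg dose given fasting on day 1. Monitoring covered adverse events, vital signs, physical examination, fasting venous glucose, blood and urine routine, blood biochemistry and 12-lead ECG. Assessments were at 24, 144, 312 and 720 h post-dose. The safety set comprised all dosed subjects with post-dose safety data.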

[2] = cited from earlier work
[3] = Mild impairment (n=8), single 200 μg s.c.
[4] = Moderate impairment (n=8), single 200 μg s.c.
[5] = Normal renal function (n=10), single 200 μg s.c.
[6] = all groups (26 subjects), single 200 μg s.c.

With Polyethylene glycol loxenatide [PEX168] the “AUC0–inf, geometric mean” value ([1]; Mild impairment (n=8)) was 16 500 h^*ng/mL, the “Cmax, geometric mean” value ([1]; Mild impairment (n=8)) was 48.5 ng/mL and the “AUC_% Extrap” value ([1]; Mild renal impairment, n=8) was 3.49 ± 1.32%. For the same substance, the CL/F ([1]; Mild renal impairment, n=8) was 0.0136 ± 0.00657 L/h, the Cmax ([1]; Mild renal impairment, n=8) was 54.1 ± 29.7 ng/mL and the T1/2 ([1]; Mild renal impairment, n=8) was 117 ± 16.5 h. The Tmax ([1]; Mild renal impairment, n=8) was 123 ± 15.4 h, the Vz/F ([1]; Mild renal impairment, n=8) was 2.28 ± 1.09 L and the “AUC0–inf, geometric mean” value ([1]; Moderate impairment (n = 7)) was 29 200 h^*ng/mL. The “Cmax, geometric mean” value ([1]; Moderate impairment (n = 7)) was 73.1 ng/mL, the “AUC_% Extrap” value ([1]; Moderate renal impairment, n=7) was 6.92 ± 1.75% and the CL/F ([1]; Moderate renal impairment, n=7) was 0.00711 ± 0.0022 L/h. For the same substance, the Cmax ([1]; Moderate renal impairment, n=7) was 78.1 ± 35.9 ng/mL, the T1/2 ([1]; Moderate renal impairment, n=7) was 163 ± 14.7 h and the Tmax ([1]; Moderate renal impairment, n=7) was 144 ± 33.9 h. The Vz/F ([1]; Moderate renal impairment, n=7) was 1.69 ± 0.61 L, the “AUC0–inf, geometric mean” value ([1]; Normal (n = 8)) was 14 600 h^*ng/mL and the “Cmax, geometric mean” value ([1]; Normal (n = 8)) was 56.6 ng/mL. It also gave a CL/F ([1]; Normal renal function, n=8) of 0.0140 ± 0.00298 L/h, a Tmax ([1]; Normal renal function, n=8) of 114 ± 45.8 h and a Vz/F ([1]; Normal renal function, n=8) of 2.44 ± 0.56 L. The “median Tmax” value ([1]; mild impairment group) was 120 h, the “Cmax, geometric mean ratio normal vs mild” value ([1]; mild impairment relative to normal renal function, 90%CI 61.5–119) was 85.6% and the “AUC0–inf, geometric mean ratio normal vs mild” value ([1]; mild impairment relative to normal renal function, 90%CI 82.1–156) was 113%. The “AUC0–inf increase compared to the normal group” value ([1]; mild renal impairment) was 13.1%, the “Cmax reduction compared to the normal group” value ([1]; mild renal impairment) was 14.3% and the “median Tmax” value ([1]; moderate impairment group) was 144 h. For the same substance, the “Cmax, geometric mean ratio normal vs moderate” value ([1]; moderate impairment relative to normal renal function, 90%CI 91.7–182) was 129%, the “AUC0–inf, geometric mean ratio normal vs moderate” value ([1]; moderate impairment relative to normal renal function, 90%CI 144–280) was 201% and the “AUC0–inf increase compared to the normal group” value ([1]; moderate renal impairment) was 100.7%. For the same substance, the “Cmax increase compared to the normal group” value ([1]; moderate renal impairment) was 29.1%, the “median Tmax” value ([1]; normal group) was 96 h and the “Treatment-emergent AE: Abdominal discomforts, %” value (Safety evaluation; [3]) was 0%. The “Treatment-emergent AE: Acute kidney injury, %” value (Safety evaluation; [3]) was 0%, the “Treatment-emergent AE: Anaemia, %” value (Safety evaluation; [3]) was 0% and the “Treatment-emergent AE: Bloating, %” value (Safety evaluation; [3]) was 25%. The “Treatment-emergent AE: Hiccup, %” value (Safety evaluation; [3]) was 12.5%, the “Treatment-emergent AE: Increased white blood cell count, %” value (Safety evaluation; [3]) was 0% and the “Treatment-emergent AE: Nausea, %” value (Safety evaluation; [3]) was 50%. The “Treatment-emergent AE: Oropharyngeal discomfort, %” value (Safety evaluation; [3]) was 12.5%, the “Treatment-emergent AE: Overall AEs, %” value (Safety evaluation; [3]) was 87.5% and the “Treatment-emergent AE: Retching, %” value (Safety evaluation; [3]) was 0%. The “Treatment-emergent AE: Vomiting, %” value (Safety evaluation; [3]) was 50%, the “Treatment-emergent AE: Abdominal discomforts, %” value (Safety evaluation; [4]) was 0% and the “Treatment-emergent AE: Acute kidney injury, %” value (Safety evaluation; [4]) was 12.5%. The “Treatment-emergent AE: Anaemia, %” value (Safety evaluation; [4]) was 12.5%, the “Treatment-emergent AE: Bloating, %” value (Safety evaluation; [4]) was 0% and the “Treatment-emergent AE: Hiccup, %” value (Safety evaluation; [4]) was 12.5%. For the same substance, the “Treatment-emergent AE: Increased white blood cell count, %” value (Safety evaluation; [4]) was 12.5%, the “Treatment-emergent AE: Nausea, %” value (Safety evaluation; [4]) was 62.5% and the “Treatment-emergent AE: Oropharyngeal discomfort, %” value (Safety evaluation; [4]) was 0%. For the same substance, the “Treatment-emergent AE: Overall AEs, %” value (Safety evaluation; [4]) was 87.5%, the “Treatment-emergent AE: Retching, %” value (Safety evaluation; [4]) was 12.5% and the “Treatment-emergent AE: Vomiting, %” value (Safety evaluation; [4]) was 50%. For the same substance, the “Treatment-emergent AE: Abdominal discomforts, %” value (Safety evaluation; [5]) was 10%, the “Treatment-emergent AE: Acute kidney injury, %” value (Safety evaluation; [5]) was 0% and the “Treatment-emergent AE: Anaemia, %” value (Safety evaluation; [5]) was 0%. For the same substance, the “Treatment-emergent AE: Bloating, %” value (Safety evaluation; [5]) was 50%, the “Treatment-emergent AE: Hiccup, %” value (Safety evaluation; [5]) was 0% and the “Treatment-emergent AE: Increased white blood cell count, %” value (Safety evaluation; [5]) was 0%. The “Treatment-emergent AE: Nausea, %” value (Safety evaluation; [5]) was 20%, the “Treatment-emergent AE: Oropharyngeal discomfort, %” value (Safety evaluation; [5]) was 0% and the “Treatment-emergent AE: Overall AEs, %” value (Safety evaluation; [5]) was 70%. For the same substance, the “Treatment-emergent AE: Retching, %” value (Safety evaluation; [5]) was 0%, the “Treatment-emergent AE: Vomiting, %” value (Safety evaluation; [5]) was 0% and the “AE: gastrointestinal disorders, subjects” value (Safety evaluation; [6]) was 80.8%. The “AE: laboratory tests, subjects” value (Safety evaluation; [6]) was 42.3%, the “AE: metabolism and nutrition disorders, subjects” value (Safety evaluation; [6]) was 42.3% and the “Treatment-emergent AE: gastrointestinal disorders, subjects” value (Safety evaluation; all groups, single 200 μg s.c., including nausea, vomiting and bloating) was 80.8%. The Tolerability (Safety evaluation; single dose of 200 μg, patients with mild-to-moderate renal impairment) was “well tolerated”.
In the case of exenatide, the in vivo half-life [2] is listed as 2 to 3 h.
